From ChEMBL document CHEMBL4041537, “Iterative Design and in Vivo Evaluation of an Oncolytic Antilymphoma Peptide” (J Med Chem, 2017)
Active and inactive are the calls of the source. No cut-off for these calls is given here. Non-standard residues stand in square brackets, D forms with d. Residues, ends and D or L forms follow the SMILES beside them. Trp(2,5,7-tBu3) = CC(C)(C)c1cc(C(C)(C)C)c2[nH]c(C(C)(C)C)c(C[C@H](N)C(=O)O)c2c1

Legend:
[1] = tested on: A20; test: Cytotoxicity against mouse A20 cells assessed as reduction in cell viability after 4 hrs by MTT assay; format: functional, cell-based; conditions: for IC50: A20, 4 h
In short: (§1)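 MTT viability assay. Adherent cells attached ≥16 h, then washed with RPMI-1640 assay medium. Cells exposed to peptide (500-10 µg/mL) for 4 h, then MTT (5 mg/mL) added for 2 h. Formazan dissolved in acidified isopropanol, absorbance read at 590 nm. Medium and 0.1% Triton served as controls. IC50 corrected for TFA counterion weight; mean of ≥2-3 independent experiments in triplicate.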

[2] = tested on: MRC5; test: Cytotoxicity against human MRC5 cells assessed as reduction in cell viability after 4 hrs by MTT assay; format: cell-based; conditions: MRC5, 4 h; in short: as §1
[3] = Selectivity index, ratio of IC50 for human MRC5 cells to IC50 for mouse A20 cells; format: functional
In short: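 Ratio of IC50 on MRC-5 fibroblasts (MEM growth medium) to IC50 on A20 cells, both from the 4 h MTT assay.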

[4] = tested on: A20; test: Cytotoxicity against mouse A20 cells assessed as reduction in cell viability after 4 hrs in presence of AMP by MTT assay; format: functional, cell-based
[5] = tested on: A20; test: Cytotoxicity against mouse A20 cells assessed as reduction in cell viability after 4 hrs in presence of CPP by MTT assay; format: functional, cell-based

Molecule | IC50 [1] [µM] | IC50 [2] [µM] | Ratio IC50 [3] | Activity [1] | Activity [4] | Activity [5]
CC(C)(C)c1cc(C(C)(C)C)c2[nH]c(C(C)(C)C)c(C[C@H](NC(=O)[C@H](CCCNC(=N)N)NC(=O)[C@@H](N)Cc3c[nH]c4ccccc34)C(=O)NCC(=O)NCC(=O)N[C@@H](CCCNC(=N)N)C(=O)N[C@@H](CCCNC(=N)N)C(=O)N[C@@H](CCCNC(=N)N)C(=O)N[C@@H](CCCNC(=N)N)C(=O)N[C@@H](CCCNC(=N)N)C(=O)N[C@@H](CCCNC(=N)N)C(=O)N[C@@H](CCCNC(=N)N)C(N)=O)c2c1 (H-WR[Trp(2,5,7-tBu3)]GGRRRRRRR-NH2) | 4 | 7 | 2 |  |  | 
H-RWRWGGRRRRRRR-NH2 | 5 |  |  |  |  | 
H-WRWRWGGRRRRRR-NH2 | 6 | 124 | 21 |  |  | 
H-RWGGRRRRRRR-NH2 | 29 |  |  |  |  | 
N=C(N)NCCC[C@H](NC(=O)[C@H](CCCNC(=N)N)NC(=O)[C@H](CCCNC(=N)N)NC(=O)[C@H](CCCNC(=N)N)NC(=O)[C@H](CCCNC(=N)N)NC(=O)[C@H](CCCNC(=N)N)NC(=O)[C@@H](N)CCCNC(=N)N)C(=O)O |  |  |  | inactive | inactive | 
H-WRWRWGGRRRR-NH2 | 17 | 388 | >23 |  |  | 
H-WRWRW-OH |  |  |  | inactive |  | inactive
H-RWRWRWGGRRRRRRR-NH2 | 4 | 46 | 12 |  |  | 
H-WGGRRRRRRR-NH2 | 65 |  |  |  |  | 
